In ChEMBL document CHEMBL4842360, “Discovery of a Bicyclic Peptidyl Pan-Ras Inhibitor” (J Med Chem, 2021):
Activity calls are given as the source filed them. No cut-off for these calls is given here. Numbered stars: 1 amine (or outer) side, 2 acyl side, 3 side chain; on linkers, the order of the positions; unused ones are H or OH. Bridge positions count the residues as written; N and C are the ends. Square brackets hold non-standard residues; d marks the D form. Peptide text beside a SMILES is read from it. Trimesoyl = O=C(c1cc(C(=O)[*:2])cc(C(=O)[*:3])c1)[*:1]; d2Nal = N[C@H](Cc1ccc2ccccc2c1)C(=O)O; Phg = N[C@H](C(=O)O)c1ccccc1; Orn = NCCC[C@H](N)C(=O)O; Dap = NC[C@H](N)C(=O)O

Key:
[1] = Drug localization in human HeLa cells assessed as mean fluorescence intensity at 5 uM incubated for 2 hrs in presence of 1% FBS by flow cytometry relative to CPP12; format: ADME, cell-based
Procedure, shortened: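 HeLa cells treated with 5 μM fluorescein-labeled peptide and analysed by flow cytometry. Mean fluorescence intensity expressed relative to FITC-labeled CPP12 (100%).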

NCI-H358 [2] = test: Induction of apoptosis in human NCI-H358 cells assessed as early apoptotic cells at 5 uM incubated for 24 hrs by Alexa Fluor 488 annexin V/propidium iodide staining based assay (reference value: 3.05%); format: functional
Albumin = Albumin (Bos taurus, UniProt P02769); test: Binding affinity to bovine serum albumin; format: ADME
Sequence of Albumin (P02769 whole entry): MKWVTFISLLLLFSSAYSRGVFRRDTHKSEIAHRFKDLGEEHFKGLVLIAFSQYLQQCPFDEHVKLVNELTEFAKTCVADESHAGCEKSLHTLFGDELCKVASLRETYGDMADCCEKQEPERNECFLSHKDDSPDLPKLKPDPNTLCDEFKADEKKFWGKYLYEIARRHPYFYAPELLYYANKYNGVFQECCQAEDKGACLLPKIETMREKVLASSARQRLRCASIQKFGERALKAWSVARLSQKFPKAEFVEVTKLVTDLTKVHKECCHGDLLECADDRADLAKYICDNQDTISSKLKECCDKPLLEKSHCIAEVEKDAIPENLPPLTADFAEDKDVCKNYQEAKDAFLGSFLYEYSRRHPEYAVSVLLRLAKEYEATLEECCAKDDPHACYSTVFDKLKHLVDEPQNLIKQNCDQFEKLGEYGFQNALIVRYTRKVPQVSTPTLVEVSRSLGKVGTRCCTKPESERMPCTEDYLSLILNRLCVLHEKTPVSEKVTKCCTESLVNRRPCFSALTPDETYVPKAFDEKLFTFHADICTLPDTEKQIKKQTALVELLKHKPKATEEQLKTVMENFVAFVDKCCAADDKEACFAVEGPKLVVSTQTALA
Procedure, shortened: (§1)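 Fluorescein-labeled peptide (100 nM) incubated 1 h at RT with varying concentrations of control protein (BSA, GST-RBD, PNP, PTP1B or MDM2). KD derived from fluorescence polarization titration curves.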

A549 [3] = test: Antitumor activity against human A549 cells xenografted in mouse assessed as reduction in tumor growth at 5 mg/kg, iv administered for 9 days measured every other day; format: functional; design: scale not given: the % may be the effect or the level left; conditions: time 9 day
Procedure, shortened: (§2)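 Nude mice given ~1.5 million A549 cells subcutaneously. Once tumors reached ~40 mm3, groups of n = 6 received peptide at 1 or 5 mg/kg/day or PBS vehicle by tail-vein injection for 9 days. Tumor volume was tracked, and tumors were weighed at harvest.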

[4] = biological target: E3 ubiquitin-protein ligase Mdm2 (Homo sapiens) (UniProt Q00987); test: Binding affinity to MDM2 (unknown origin); procedure, shortened: as §1
Sequence of E3 ubiquitin-protein ligase Mdm2 (Homo sapiens) (Q00987 whole entry, looked up): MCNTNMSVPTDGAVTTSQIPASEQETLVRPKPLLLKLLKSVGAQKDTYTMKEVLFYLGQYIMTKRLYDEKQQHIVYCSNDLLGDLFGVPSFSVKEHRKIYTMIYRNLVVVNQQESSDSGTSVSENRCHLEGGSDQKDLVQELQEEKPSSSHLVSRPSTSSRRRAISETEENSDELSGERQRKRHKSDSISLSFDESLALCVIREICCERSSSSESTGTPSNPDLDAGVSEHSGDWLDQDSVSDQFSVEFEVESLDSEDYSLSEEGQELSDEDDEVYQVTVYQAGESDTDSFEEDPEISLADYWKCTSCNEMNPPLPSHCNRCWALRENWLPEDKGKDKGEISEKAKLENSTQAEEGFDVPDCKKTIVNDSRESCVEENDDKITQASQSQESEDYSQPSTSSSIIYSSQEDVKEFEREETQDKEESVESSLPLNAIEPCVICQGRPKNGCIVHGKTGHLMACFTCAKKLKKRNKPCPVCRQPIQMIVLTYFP

[5] = biological target: T1, Tyrosine-protein phosphatase non-receptor type 1 (Homo sapiens) (UniProt P18031); test: Binding affinity to PTP1B (unknown origin); procedure, shortened: as §1
T1 sequence (whole entry): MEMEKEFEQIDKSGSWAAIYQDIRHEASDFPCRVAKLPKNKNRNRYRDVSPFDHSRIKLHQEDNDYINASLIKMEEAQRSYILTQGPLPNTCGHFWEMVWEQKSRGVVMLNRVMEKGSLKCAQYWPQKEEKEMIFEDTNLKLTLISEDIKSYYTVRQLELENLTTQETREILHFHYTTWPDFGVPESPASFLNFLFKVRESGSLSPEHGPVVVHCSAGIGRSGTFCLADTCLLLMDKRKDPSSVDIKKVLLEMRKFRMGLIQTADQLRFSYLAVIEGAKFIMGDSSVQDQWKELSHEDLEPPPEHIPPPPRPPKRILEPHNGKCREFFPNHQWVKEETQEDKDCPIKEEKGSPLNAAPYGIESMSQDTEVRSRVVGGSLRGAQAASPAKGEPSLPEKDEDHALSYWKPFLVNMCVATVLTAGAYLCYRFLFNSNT

A549 [6] = test: Antitumor activity against human A549 cells xenografted in mouse assessed as average tumor volume at 1 mg/kg, iv administered for 9 days measured every other day (reference value: 100 mm3); format: functional; conditions: time 9 day; procedure, shortened: as §2
NCI-H358 [7] = test: Induction of apoptosis in human NCI-H358 cells assessed as late apoptotic cells at 10 uM incubated for 24 hrs by Alexa Fluor 488 annexin V/propidium iodide staining based assay (reference value: […]); format: functional
NCI-H358 [8] = test: Antitumor activity against human NCI-H358 cells xenografted in mouse assessed as reduction in ERK phosphorylation at 1 to 5 mg/kg, iv administered for 9 days measured every other day by immunohistochemical staining method; format: functional, organism-based; conditions: dose 1-5 mg/kg, time 9.0 day
[9] = Toxicity in mouse xenografted with human A549 cells assessed as effect on body weight at 1 to 5 mg/kg, iv administered for 9 days; format: organism-based; conditions: in vivo, 216 h, dose 1-5 mg/kg, time 9 day
Procedure, shortened: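 About 1.5 million A549 cells given subcutaneously to nude mice. Dosing began once tumors reached ~40 mm3, with n = 6 per group. Mice received 1 or 5 mg/kg per day or vehicle (PBS) by tail-vein injection for 9 days. Body weight was monitored alongside tumor volume and weight at harvest.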

Compound: C[C@@H](NC(=O)[C@H](Cc1ccccc1)NC(=O)[C@@H](CCCNC(=N)N)NC(=O)[C@H](CCCN)NC(=O)[C@@H]1CNC(=O)c2cc3cc(c2)C(=O)N[C@H](Cc2ccc4ccccc4c2)C(=O)N[C@@H](CO)C(=O)N[C@@H](CC(N)=O)C(=O)N[C@H](Cc2ccc4ccccc4c2)C(=O)N[C@@H](c2ccccc2)C(=O)N[C@@H](CCCCNC3=O)C(=O)N[C@H](Cc2ccccc2)C(=O)N[C@@H](CCC(N)=O)C(=O)N[C@H](CCCNC(=N)N)C(=O)N[C@@H](CCCNC(=N)N)C(=O)N1)C(N)=O ([d2Nal]SN[d2Nal][Phg]K[dF]Q[dR]R[Dap][Orn][dR]F[dA]-NH2; linker N-6-11 via Trimesoyl)
- Drug uptake [1]: 226%
- Activity (NCI-H358 [2]): 14.7%
- Kd (Albumin): 57 µM
- Activity (A549 [3]): 100%
- Activity [4]: inactive
- Activity [5]: inactive
- Activity (A549 [6]): 50 mm3
- Activity (NCI-H358 [7]): 80%
- Activity (NCI-H358 [8]): Active
- Activity [9]: Non-Toxic
